≈ marks a conversion by molar mass, not a printed value.
Legend:
Assay type in all cases: functional
Mucor hiemalis = experiment: Antifungal activity against Mucor hiemalis ATCC 8690 by M38-A guideline based method
Summary of the method: (§1)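 Broth microdilution per CLSI (M38-A for filamentous fungi, M27-A3 for yeasts), in MOPS-buffered RPMI-1640 medium. Itraconazole served as the reference antifungal. The MIC was read as the endpoint and expressed in µg/mL.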

Cyberlindnera jadinii = experiment: Antifungal activity against Candida utilis ATCC 9226 by M27-A3 guideline based method; conditions: Williopsis jadinii; summary of the method: as §1
Candida albicans = experiment: Antifungal activity against Candida albicans ATCC 10231 by M27-A3 guideline based method; summary of the method: as §1
Candida tropicalis = experiment: Antifungal activity against Candida tropicalis ATCC 13803 by M27-A3 guideline based method; summary of the method: as §1
Pichia kudriavzevii = experiment: Antifungal activity against Candida krusei ATCC 14243 by M27-A3 guideline based method; summary of the method: as §1
Candida parapsilosis = experiment: Antifungal activity against Candida parapsilosis ATCC 22019 by M27-A3 guideline based method; conditions: Lodderomyces parapsilosis; summary of the method: as §1
[1] = test system: Cutaneotrichosporon cutaneum; experiment: Antifungal activity against Trichosporon cutaneum ATCC 28592 by M38-A guideline based method; summary of the method: as §1
Rhizopus arrhizus = experiment: Antifungal activity against Rhizopus oryzae ATCC 10329by M38-A guideline based method; summary of the method: as §1
Nakaseomyces glabratus = experiment: Antifungal activity against Candida glabrata ATCC 34138 by M27-A3 guideline based method; summary of the method: as §1
Aspergillus fumigatus = experiment: Antifungal activity against Aspergillus fumigatus ATCC 16907 by M38-A guideline based method; summary of the method: as §1

SMILES | MIC (Mucor hiemalis) [µg/mL] | MIC (Cyberlindnera jadinii) [µg/mL] | MIC (Candida albicans) [µg/mL] | MIC (Candida tropicalis) [µg/mL] | MIC (Pichia kudriavzevii) [µg/mL] | MIC (Candida parapsilosis) [µg/mL] | MIC [1] [µg/mL] | MIC (Rhizopus arrhizus) [µg/mL] | MIC (Nakaseomyces glabratus) [µg/mL] | MIC (Aspergillus fumigatus) [µg/mL]
O=C(c1ccccc1)c1nnn(CCn2c(-c3ccccc3)c(-c3ccccc3)oc2=O)c1-c1ccccc1 | 16 (≈ 31.2 µM) | 8 (≈ 15.6 µM) | 8 (≈ 15.6 µM) | 8 (≈ 15.6 µM) | 8 (≈ 15.6 µM) | 8 (≈ 15.6 µM) | 8 (≈ 15.6 µM) | 16 (≈ 31.2 µM) | 2 (≈ 3.9 µM) | 16 (≈ 31.2 µM)
Cc1ccc(S(=O)(=O)c2nnn(CCn3c(-c4ccccc4)c(-c4ccccc4)oc3=O)c2-c2ccc(Cl)cc2)cc1 | 16 (≈ 26.8 µM) | 8 (≈ 13.4 µM) | 8 (≈ 13.4 µM) | 8 (≈ 13.4 µM) | 8 (≈ 13.4 µM) | 8 (≈ 13.4 µM) | 8 (≈ 13.4 µM) | 16 (≈ 26.8 µM) | 4 (≈ 6.7 µM) | 4 (≈ 6.7 µM)
Cc1ccc(S(=O)(=O)c2nnn(CCn3c(-c4ccccc4)c(-c4ccccc4)oc3=O)c2-c2ccc([N+](=O)[O-])cc2)cc1 | 16 (≈ 26.3 µM) | 4 (≈ 6.58 µM) | 4 (≈ 6.58 µM) | 8 (≈ 13.2 µM) | 0.25 (≈ 0.411 µM) | 8 (≈ 13.2 µM) | 8 (≈ 13.2 µM) | 16 (≈ 26.3 µM) | 4 (≈ 6.58 µM) | 2 (≈ 3.29 µM)
Cc1ccc(S(=O)(=O)c2nnn(CCn3c(-c4ccccc4)c(-c4ccccc4)oc3=O)c2-c2ccccc2)cc1 | 4 (≈ 7.11 µM) | 8 (≈ 14.2 µM) | 8 (≈ 14.2 µM) | 8 (≈ 14.2 µM) | 0.5 (≈ 0.889 µM) | 8 (≈ 14.2 µM) | 8 (≈ 14.2 µM) | 16 (≈ 28.4 µM) | 1 (≈ 1.78 µM) | 2 (≈ 3.55 µM)
CC(=O)c1nnn(CCn2c(-c3ccccc3)c(-c3ccccc3)oc2=O)c1C | 16 (≈ 41.2 µM) | 8 (≈ 20.6 µM) | 8 (≈ 20.6 µM) | 8 (≈ 20.6 µM) | 8 (≈ 20.6 µM) | 4 (≈ 10.3 µM) | 8 (≈ 20.6 µM) | 8 (≈ 20.6 µM) | 2 (≈ 5.15 µM) | 16 (≈ 41.2 µM)
N#Cc1nnn(CCn2c(-c3ccccc3)c(-c3ccccc3)oc2=O)c1-c1ccccc1 | 2 (≈ 4.61 µM) | 8 (≈ 18.5 µM) | 8 (≈ 18.5 µM) | 8 (≈ 18.5 µM) | 0.5 (≈ 1.15 µM) | 8 (≈ 18.5 µM) | 8 (≈ 18.5 µM) | 16 (≈ 36.9 µM) | 0.12 (≈ 0.277 µM) | 16 (≈ 36.9 µM)
Cc1ccc(S(=O)(=O)c2nnn(CCn3c(-c4ccccc4)c(-c4ccccc4)oc3=O)c2-c2ccc(Cl)s2)cc1 | 16 (≈ 26.5 µM) | 8 (≈ 13.3 µM) | 8 (≈ 13.3 µM) | 8 (≈ 13.3 µM) | 2 (≈ 3.32 µM) | 4 (≈ 6.63 µM) | 8 (≈ 13.3 µM) | 16 (≈ 26.5 µM) | 2 (≈ 3.32 µM) | 16 (≈ 26.5 µM)
Cc1ccc(S(=O)(=O)c2nnn(CCn3c(-c4ccccc4)c(-c4ccccc4)oc3=O)c2-c2cccs2)cc1 | 16 (≈ 28.1 µM) | 8 (≈ 14.1 µM) | 8 (≈ 14.1 µM) | 8 (≈ 14.1 µM) | 8 (≈ 14.1 µM) | 8 (≈ 14.1 µM) | 8 (≈ 14.1 µM) | 16 (≈ 28.1 µM) | 1 (≈ 1.76 µM) | 8 (≈ 14.1 µM)
Cc1ccc(-c2c(S(=O)(=O)c3ccc(C)cc3)nnn2CCn2c(-c3ccccc3)c(-c3ccccc3)oc2=O)cc1 | 16 (≈ 27.7 µM) | 4 (≈ 6.94 µM) | 1 (≈ 1.73 µM) | 8 (≈ 13.9 µM) | 8 (≈ 13.9 µM) | 0.25 (≈ 0.434 µM) | 8 (≈ 13.9 µM) | 16 (≈ 27.7 µM) | 2 (≈ 3.47 µM) | 8 (≈ 13.9 µM)
Cc1ccc(S(=O)(=O)c2nnn(CCn3c(-c4ccccc4)c(-c4ccccc4)oc3=O)c2-c2cccc([N+](=O)[O-])c2)cc1 | 16 (≈ 26.3 µM) | 8 (≈ 13.2 µM) | 8 (≈ 13.2 µM) | 8 (≈ 13.2 µM) | 8 (≈ 13.2 µM) | 0.5 (≈ 0.823 µM) | 2 (≈ 3.29 µM) | 16 (≈ 26.3 µM) | 0.12 (≈ 0.197 µM) | 16 (≈ 26.3 µM)
CCC(C)n1ncn(-c2ccc(N3CCN(c4ccc(OCC5COC(Cn6cncn6)(c6ccc(Cl)cc6Cl)O5)cc4)CC3)cc2)c1=O (stereo not given) [ITRACONAZOLE] | 4 (≈ 5.67 µM) | 0.25 (≈ 0.354 µM) | 0.03 (≈ 0.0425 µM) | 0.06 (≈ 0.085 µM) | 0.25 (≈ 0.354 µM) | 0.06 (≈ 0.085 µM) | 8 (≈ 11.3 µM) | 1 (≈ 1.42 µM) | 1 (≈ 1.42 µM) | 1 (≈ 1.42 µM)

Reference: ChEMBL document CHEMBL4257460, “Synthesis and antifungal activity of novel oxazolidin-2-one-linked 1,2,3-triazole derivatives” (2017)
